Results as given in ChEMBL document CHEMBL1132383, “Cardioselective antiischemic ATP-sensitive potassium channel (K(ATP)) openers. 6. Effect of modifications at C6 of benzopyranyl cyanoguanidines” (J Med Chem, 1999).

How the values were obtained:
Type in all cases: functional
[1] = species on record: Rattus norvegicus; assay: In vitro relaxation of rat aorta precontracted with methoxamine.
Method in brief: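 Rat aortic rings precontracted with methoxamine. IC50 is the concentration giving relaxation, reported as the mean of n = 4 or more.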

[2] = species on record: Rattus norvegicus; assay: Antiischemic potency by measurement of increase in time to contracture in globally ischemic isolated perfused rat hearts
Method in brief: (§1)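 Isolated rat hearts, perfused and then subjected to global ischemia. Activity is read as the lengthening of time to onset of ischemic contracture. Compounds were first tested at 10 μM. EC25 for increasing time to contracture was then determined.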

[3] = Ratio of Antiischemic potency to vasorelaxant potency.
Method in brief: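 Selectivity is calculated as the EC25 for lengthening time to contracture in globally ischemic isolated rat hearts divided by the IC50 for relaxing methoxamine-contracted rat aorta.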

[4] = species on record: Rattus norvegicus; assay: Antiischemic potency by measurement of increase in time to contracture in globally ischemic isolated perfused rat hearts at 1 uM.
Method in brief: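 Isolated perfused rat hearts under global ischemia, compound present at 1 μM. Cardioprotection is read as the increase in time to onset of ischemic contracture.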

[5] = species on record: Rattus norvegicus; assay: Antiischemic potency by measurement of increase in time to contracture in globally ischemic isolated perfused rat hearts.; method in brief: as §1

| SMILES | IC50 [1] [nM] | EC25 [2] [nM] | Ratio [3] | Activity [4] [%] | EC25 [5] [nM] |
| --- | --- | --- | --- | --- | --- |
| CC1(C)Oc2ccc(C#N)cc2[C@H](N(Cc2ncc[nH]2)c2ccc(Cl)cc2)[C@H]1O [BMS-191095] | > 30000 | 1400 | < 0.05 |  |  |
| CC1(C)Oc2ccc(C#N)cc2[C@@H](N2CCCC2=O)[C@@H]1O [CROMAKALIM] |  | 8900 | 278 |  |  |
| CC1(C)Oc2ccc(C(=O)Cc3ccccc3)cc2[C@@H](/N=C(\NC#N)Nc2ccc(Cl)cc2)[C@@H]1O | 6800 | 400 | 0.06 |  |  |
| CC1(C)Oc2ccc(C#N)cc2[C@@H](/N=C(\NC#N)Nc2ccc(Cl)cc2)[C@@H]1O |  | 2500 | 1.4 |  |  |
| CCN(CC(F)(F)F)S(=O)(=O)c1ccc2c(c1)[C@@H](/N=C(\NC#N)Nc1ccc(Cl)cc1)[C@H](O)C(C)(C)O2 |  | 260 |  |  |  |
| CC1(C)Oc2ccc(S(=O)(=O)N3CCC(Cc4ccccc4)CC3)cc2[C@@H](/N=C(\NC#N)Nc2ccc(Cl)cc2)[C@@H]1O | > 30000 | 940 |  |  |  |
| C=C(c1ccccc1)c1ccc2c(c1)[C@@H](/N=C(\NC#N)Nc1ccc(Cl)cc1)[C@H](O)C(C)(C)O2 | 10700 |  |  | 3 |  |
| CC(C)N(C(C)C)S(=O)(=O)c1ccc2c(c1)[C@@H](/N=C(\NC#N)Nc1ccc(Cl)cc1)[C@H](O)C(C)(C)O2 |  | 240 |  |  |  |
| CC(C)CN(C)S(=O)(=O)c1ccc2c(c1)[C@@H](/N=C(\NC#N)Nc1ccc(Cl)cc1)[C@H](O)C(C)(C)O2 |  | 250 |  |  |  |
| CC1(C)Oc2ccc(C(=O)Nc3ccccc3)cc2[C@@H](/N=C(\NC#N)Nc2ccc(Cl)cc2)[C@@H]1O | > 100000 | >10000 |  |  |  |
| CC1(C)Oc2ccc(S(=O)(=O)N3CCCC3)cc2[C@@H](/N=C(\NC#N)Nc2ccc(Cl)cc2)[C@@H]1O |  |  |  |  | 330 |
| CC1(C)Oc2ccc(S(=O)(=O)N3CCCC(Cc4ccccc4)C3)cc2[C@@H](/N=C(\NC#N)Nc2ccc(Cl)cc2)[C@@H]1O (some centres undefined) |  | 1100 |  |  |  |
| CC1(C)Oc2ccc(S(=O)(=O)N3CCCCCC3)cc2[C@@H](/N=C(\NC#N)Nc2ccc(Cl)cc2)[C@@H]1O |  | 600 |  |  |  |
| CC1CCN(S(=O)(=O)c2ccc3c(c2)[C@@H](/N=C(\NC#N)Nc2ccc(Cl)cc2)[C@H](O)C(C)(C)O3)CC1 |  | 650 |  |  |  |

Now from value to compound, other results behind:

| IC50 [1] [nM] | SMILES | EC25 [2] [nM] | Ratio [3] | Activity [4] [%] | EC25 [5] [nM] |
| --- | --- | --- | --- | --- | --- |
| 500 | C[C@@H]1CCC[C@H](C)N1S(=O)(=O)c1ccc2c(c1)[C@@H](/N=C(\NC#N)Nc1ccc(Cl)cc1)[C@H](O)C(C)(C)O2 | 340 | 0.68 |  |  |
| 1900 | CC1(C)Oc2ccc(S(=O)(=O)N3CCCCC3)cc2[C@@H](/N=C(\NC#N)Nc2ccc(Cl)cc2)[C@@H]1O | 270 | 0.14 |  |  |
| 3100 | CC1(C)Oc2ccc(S(=O)(=O)N3CCOCC3)cc2[C@@H](/N=C(\NC#N)Nc2ccc(Cl)cc2)[C@@H]1O | 1000 | 0.32 |  |  |
| 44100 | COP(=O)(c1ccccc1)c1ccc2c(c1)[C@@H](/N=C(\NC#N)Nc1ccc(Cl)cc1)[C@H](O)C(C)(C)O2 (some centres undefined) | 2400 | 0.05 |  |  |
| 9400 | CC(C)CN(CC(C)C)S(=O)(=O)c1ccc2c(c1)[C@@H](/N=C(\NC#N)Nc1ccc(Cl)cc1)[C@H](O)C(C)(C)O2 | 40 | 0.004 |  |  |
| 11700 | CC1(C)Oc2ccc(S(=O)(=O)NC3CCCCC3)cc2[C@@H](/N=C(\NC#N)Nc2ccc(Cl)cc2)[C@@H]1O | 2200 | 0.19 |  |  |
| 7100 | CC1(C)Oc2ccc(C(=O)c3ccccc3)cc2[C@@H](/N=C(\NC#N)Nc2ccc(Cl)cc2)[C@@H]1O | 900 | 0.13 |  |  |
| 1100 | CCN(CC)S(=O)(=O)c1ccc2c(c1)[C@@H](/N=C(\NC#N)Nc1ccc(Cl)cc1)[C@H](O)C(C)(C)O2 | 300 | 0.27 |  |  |
| 10000 | CC1(C)Oc2ccc(Cc3ccccc3)cc2[C@@H](/N=C(\NC#N)Nc2ccc(Cl)cc2)[C@@H]1O | 11100 | 1.1 |  |  |
| 3300 | CC1(C)Oc2ccc(S(=O)(=O)Nc3ccccc3)cc2[C@@H](/N=C(\NC#N)Nc2ccc(Cl)cc2)[C@@H]1O | 1900 | 0.6 |  |  |
| 500 | CC1(C)Oc2ccc(S(=O)(=O)c3ccccc3)cc2[C@@H](/N=C(\NC#N)Nc2ccc(Cl)cc2)[C@@H]1O | 800 | 1.6 |  |  |
| 32100 | CC1CC(C)CN(S(=O)(=O)c2ccc3c(c2)[C@@H](/N=C(\NC#N)Nc2ccc(Cl)cc2)[C@H](O)C(C)(C)O3)C1 (some centres undefined) | 230 | 0.007 |  |  |
| 41300 | CC1(C)Oc2ccc(S(N)(=O)=O)cc2[C@@H](/N=C(\NC#N)Nc2ccc(Cl)cc2)[C@@H]1O | >10000 |  |  |  |
| 5400 | CC(C)(C)C(=O)c1ccc2c(c1)[C@@H](/N=C(\NC#N)Nc1ccc(Cl)cc1)[C@H](O)C(C)(C)O2 | 1800 | 0.33 |  |  |
